ChEMBL document CHEMBL1132072, “Synthesis, in vitro cytotoxicity and in vivo anti-inflammatory activity of long chain 3-amino-1,2-diols” (Bioorg Med Chem Lett, 1999)

What was measured:
A2780 = assay: In vitro inhibitory activity against human ovarian cancer A2780 cell line; assay type: functional, cell-based
How it was run: (§1)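 Monolayer cultures in RPMI 1640 with 5% heat-inactivated FCS and 2 mM L-glutamine, 37 °C, 5% CO2. Seeded at 5,000–20,000 cells/well according to doubling time, in gentamicin-containing medium. Compounds dissolved in DMSO and tested at five 10-fold dilutions from a top final concentration of 10⁻⁴ M for 72 h. Cells were TCA-fixed and stained with SRB, with OD read at 492 nm (NCI protocol). IC50 is the concentration giving 50% growth inhibition.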

UMSCC22B = assay: In vitro inhibitory activity against human and neck squamous cell carcinoma UMSCC-22B cell line; assay type: functional, cell-based; how it was run: as §1
[1] = tested on: Lewis lung carcinoma cell line; assay: In vitro inhibitory activity against LL murine NSCLC cell line;; assay type: functional, cell-based; details: Mus musculus; how it was run: as §1
H322 = assay: In vitro inhibitory activity against H322 human NSCLC cell line; assay type: functional, cell-based; details: NCI-H322; how it was run: as §1
WiDr = assay: In vitro inhibitory activity against human colon carcinoma WiDr cell line;; assay type: functional, cell-based; how it was run: as §1
Colon 26 = assay: In vitro inhibitory activity against murine colon carcinoma C26-10 cell line; assay type: functional, cell-based; details: Mus musculus; how it was run: as §1
Rattus norvegicus [2] = assay: In vivo anti-inflammatory activity against carrageenan-induced paw edema assay in rats at dose 0.15 mM/kg; assay type: functional
How it was run: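 Fisher 344 rats of either sex, excluding pregnant females, six animals per group with two groups per compound. Edema induced by intradermal injection of 0.1 mL of 2% carrageenin (type K100) in saline into the right paw. Compound given ip as a single 0.15 mmol/kg dose at the same time. Paw edema measured 3.5 h later. Indomethacin served as the reference drug.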

Rattus norvegicus [3] = assay: In vivo anti-inflammatory activity against carrageenan-induced paw edema assay in rats at dose 0.11 mM/kg; assay type: functional

SMILES | IC50 (A2780) | IC50 (UMSCC22B) | IC50 [1] | IC50 (H322) | IC50 (WiDr) | IC50 (Colon 26) | Inhibition (Rattus norvegicus [2]) | Inhibition (Rattus norvegicus [3])
CCCCCCCCCCCCCCCCCC[C@H](N)[C@H](O)CO | 2.71 µM | 2.34 µM | 3.47 µM | 1.71 µM | 3.47 µM | 3.97 µM | 79.6% | –
CCCCCCCCCCCCCC[C@H](NC(=O)OC(C)(C)C)[C@H](O)CO | 30.4 µM | 23.8 µM | 24.2 µM | 18 µM | 20.8 µM | 29.3 µM | 45.2% | –
CCCCCCCCCCCCCC[C@@H](N)[C@@H](O)CO | 2.63 µM | 2.49 µM | 1.87 µM | 1.52 µM | 2.99 µM | 3.58 µM | 85.3% | –
CCCCCCCCCCCCCCCCCC[C@@H](N)[C@@H](O)CO | 32.8 µM | 3.5 µM | 10.6 µM | 24.4 µM | 13.3 µM | 21.5 µM | 80.04% | –
CCCCCCCCCCCCCC[C@H](N)[C@H](O)CO | 2.66 µM | 1.89 µM | 2.86 µM | 1.45 µM | 2.76 µM | 3.68 µM | 81.1% | –
CCCCCCCCCCCCCCC(N)CN (stereo not drawn) | 2.79 µM | 1.89 µM | 2.93 µM | 2.94 µM | 24.2 µM | 3.3 µM | 93.5% | –
COc1ccc2c(c1)c(CC(=O)O)c(C)n2C(=O)c1ccc(Cl)cc1 [INDOMETHACIN] | – | – | – | – | – | – | – | 53.3%
